Among all 2,400 compounds or so, about 1,200 (50%) were called active. So high a share suggests a set chosen from earlier hits. Only a sample is shown. Unmarked numbers belong to inactive results.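 How the source made its calls: active means activation above the run cutoff, the mean activation over all tested wells plus 3 SD (cut at about 12% in these data); inactive means the rest.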

The nature of this experiment: calcium rise in parental Ga16 cells – cell-based, fluorescence, CHO-Ga16 parental line, counter-screen for hTAAR1 agonist project (AID 651787). As to conditions: Fluo-8 calcium fluorescence, at 3 µM, hits give high values, normalized to maximal ATP response, DMSO zero. Put shortly:
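System – parental CHO cells stably overexpressing Gα16, lacking hTAAR1 · Quantity – 750 cells per well · Doses – one dose of 3 µM (nominal) · Incubation – 17-24 h seeding, dye 75 min 37 °C, 30 min RT · Measured by – Fluo-8 calcium-dye fluorescence · Read-out basis – percent activation from max/basal fluorescence ratio · Benchmarks – DMSO (0%) and EC100 ATP (100%)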
In general terms: The purpose of a counterscreen is to sort out artefacts and off-target activity.
`O=[N+]([O-])c1cc(S(=O)(=O)NCCc2ccccn2)ccc1Cl`: the activation is 2.99%.
For `O=Cc1c(NCCc2cccc(F)c2)c2ccccc2[nH]c1=O` the value was 2.77%.
With `CCC(c1nnnn1Cc1ccco1)N(CCc1ccccc1)Cc1cc2ccc(OC)cc2[nH]c1=O` (stereo not drawn) the figure was 4.24%.
With `c1ccc(-c2csc(N3CCc4ccccc4C3)n2)cc1` the figure was 0.58%; with `CCCSc1nc2c(c(=O)n(C)c(=O)n2C)n1Cc1ccc(C)cc1`, 34.2% (active).
As to `COc1ccc(OC)c(C(c2nnnn2C(C)(C)C)N2CCc3ccccc3C2)c1` (stereo not drawn), the activation was -0.7%.
For `CCCc1ccc(OCC(=O)NNC(=S)NC(=O)c2ccco2)cc1` the value was 64.1% (active).
For `CN(C)CCCN(C(=O)c1ccc(S(=O)(=O)N2CCCCCC2)cc1)c1nc2ccc(Br)cc2s1` the value was 36.2% (active).
Turning to `NC[C@H](Cc1ccccc1)NCCc1cc(C(F)(F)F)cc(C(F)(F)F)c1`, the activation is 21.6% (active).
With `O=C(NCCc1ccccc1)C(=O)NCC1OCCN1S(=O)(=O)c1cccs1` (stereo not drawn) the figure was 1.98%; with `c1ccc2c(c1)C(=NC1CCCCC1)NC2=NC1CCCCC1`, 59.9% (active).
For `CCCOc1ccc(-c2c(C(=O)N/N=C/c3ccco3)nnn2-c2nonc2N)cc1` the value was 39.5% (active); for `COc1ccc(C(=O)NC(=S)NNC(=O)c2c(-c3ccccc3)noc2C)cc1`, 68.8% (active).
In the case of `CCCc1cc(C(=O)Nc2ccc(C(=O)OC)cc2)cs1`, the activation was 4.88%.
`Nc1c(C(=O)c2cccs2)sc2nsc(SCCN3CCCCC3)c12`: the activation is 72.3% (active).
Turning to `Cc1ccccc1NC(=S)NC(=O)Cc1ccc(Cl)cc1`, the activation is 41.1% (active).
With `CCN(CC)c1ccc2oc(=O)c(C)nc2c1` the figure was 43.7% (active).
With `COc1ccc2cc(-c3[nH]ncc3CNCCn3nc(C)cc3C)ccc2c1` the figure was 0.78%; with `COc1ccc(C(=O)NC(=S)NNC(=O)CCc2ccccc2)cc1`, 87.2% (active).
For `Cc1onc(-c2ccccc2)c1C(=O)NNC(=S)NC(=O)c1ccc(F)cc1` the value was 105% (active).
Regarding `c1ccc(C2CNCc3c2ccc2ccccc32)cc1` (stereo not drawn), the activation was 25.6% (active).
For `CCOc1ccc(Br)cc1CSC(=N)N` the value was 9.07%.
With `S=C(NCCc1ccccc1)N1CCn2cccc2C1c1ccncc1` (stereo not drawn), the activation is 12.7% (active).

The values are drawn from PubChem BioAssay AID651787 (The Scripps Research Institute Molecular Screening Center, 2012).
